Measurements: ChEMBL document CHEMBL5321214, “Targeting the multifaceted neurotoxicity of Alzheimer's disease by tailored functionalisation of the curcumin scaffold” (Eur J Med Chem, 2023)
Activity calls are given as the source filed them. The calls are words filed in the database; no cut-off is given here.

How the values were obtained:
[1] = tested on: SH-SY5Y; assay: Antioxidant activity in human SH-SY5Y cells assessed as increase in intracellular GSH level at 2.5 uM incubated for 24 hrs by […] fluorescence analysis; type: functional
Method in brief: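 SH-SY5Y (2×10^4 cells/well) grown 24 h, then exposed to 2.5 μM for 24 h at 37 °C. Fluorescent probe added 30 min at 37 °C; read at ex 355/em 460 nm. GSH (μM) from a GSH standard curve. Mean ± SEM of three experiments; one-way ANOVA with Dunnett's test.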

[2] = tested on: Microglia; assay: Antiinflammatory activity against Sprague-Dawley rat microglial cells assessed as downregulation of IL-1 beta mRNA expression at 10 uM pretreated with compound for 1 hr followed by LPS stimulation for 6 hrs by real-time PCR analysis; type: functional, cell-based; details: time 7.0 hrs
Method in brief: (§1)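 Primary cortical microglia (postnatal day 1 rat pups, shaken off mixed glial cultures, ~97% Iba1-positive). Compound (DMSO ≤0.1%) for 1 h, then 100 ng/mL ultra-pure E. coli LPS for 6 h. QIAzol RNA extraction, SuperScript IV reverse transcription, real-time PCR. Mean ± SEM, n = 3 in triplicate; one-way ANOVA, Holm-Sidak test.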

[3] = tested on: Microglia; assay: Cytotoxicity against Sprague-Dawley rat microglial cells assessed as effect on cell viability at 1 to 20 uM incubated for 24 hrs by MTT assay; type: toxicity, cell-based; details: dose 1-20 µM
Method in brief: (§2)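 Primary rat microglia, 6×10^4 cells/well, switched to serum-free medium 1 h before 24 h exposure (1–20 μM, DMSO ≤0.1%). MTT 0.18 mg/mL for 4 h at 37 °C, formazan dissolved in DMSO, absorbance 570 nm (reference 630 nm). Vehicle-treated cells = 100% viability.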

[4] = tested on: SH-SY5Y; assay: Antioxidant activity in human SH-SY5Y cells assessed as reduction in intracellular ROS formation at 2.5 uM incubated for 24 hrs followed by incubation with t-BuOOH for 30 mins by H2DCF-DA staining based fluorescence analysis; type: functional; details: time 24.5 hrs
Method in brief: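 SH-SY5Y (2×10^4 cells/well) exposed to 2.5 μM for 24 h, loaded with H2DCF-DA 30 min at room temperature, probe removed, then challenged with 50 μM t-BuOOH 30 min at room temperature. Fluorescence ex 485/em 535 nm, expressed as % ROS increase. Three independent experiments; one-way ANOVA with Dunnett's test.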

[5] = Effect on TNF-alpha release in Sprague-Dawley rat microglial cells at 20 uM by ELISA; type: toxicity, cell-based; details: microglia
Method in brief: (§3)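 Primary cortical rat microglia in DMSO (≤0.1%) or vehicle for 1 h, then 100 ng/mL LPS for 24 h. TNF-α and IL-1β in culture medium by ELISA against standard curves (pg/mL), expressed as % of LPS-stimulated cultures. Mean ± SEM of 3 independent experiments; one-way ANOVA, Holm-Sidak test.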

[6] = tested on: Microglia; assay: Antiinflammatory activity against Sprague-Dawley rat microglial cells assessed as downregulation of TNF-alpha mRNA expression at 10 uM pretreated with compound for 1 hr followed by LPS stimulation for 6 hrs by real-time PCR analysis; type: functional, cell-based; details: time 7.0 hrs; method in brief: as §1
[7] = tested on: SH-SY5Y; assay: Cytotoxicity against human SH-SY5Y cells assessed as effect on cell viability at 1.25 to 40 uM incubated for 24 hrs by MTT assay; type: toxicity, cell-based; details: dose 1.25-40 µM
Method in brief: (§4)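 SH-SY5Y, 2×10^4 cells/well, grown 24 h then exposed 24 h (1.25–40 μM) at 37 °C, 5% CO2. MTT 0.5 mg/mL in HBSS for 2 h, washed, formazan dissolved in isopropanol, read at 570 nm (reference 690 nm).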

[8] = Effect on IL-1 beta release in Sprague-Dawley rat microglial cells at 20 uM by ELISA; type: toxicity, cell-based; details: microglia; method in brief: as §3
[9] = tested on: Microglia; assay: Antiinflammatory activity against Sprague-Dawley rat microglial cells assessed as inhibition of LPS-induced TNF-alpha production at 1 to 20 uM pretreated with compound for 1 hr followed by LPS stimulation for 24 hrs by ELISA; type: functional, cell-based; details: dose 1-20 µM, time 25.0 hrs; method in brief: as §3
[10] = tested on: Microglia; assay: Antiinflammatory activity against Sprague-Dawley rat microglial cells assessed as downregulation of NLRP3 mRNA expression at 10 uM pretreated with compound for 1 hr followed by LPS stimulation for 6 hrs by real-time PCR analysis; type: functional, cell-based; details: time 7.0 hrs; method in brief: as §1
[11] = tested on: Microglia; assay: Antiinflammatory activity against Sprague-Dawley rat microglial cells assessed as inhibition of LPS-induced IL-1 beta production at 1 to 20 uM pretreated with compound for 1 hr followed by LPS stimulation for 24 hrs by ELISA; type: functional, cell-based; details: dose 1-20 µM, time 25.0 hrs; method in brief: as §3
[12] = target: Amyloid-beta precursor protein (Homo sapiens) (UniProt P05067); assay: Anti-oligomeric activity against Abeta42 (unknown origin) assessed as depletion of the formation of toxic HMW Abeta42 oligomers at 5 uM measured at day 7 from sample solubilization by capillary electrophoresis assay; details: time 7.0 day
Sequence of Amyloid-beta precursor protein (Homo sapiens) (P05067 whole entry, the tested form may be a part): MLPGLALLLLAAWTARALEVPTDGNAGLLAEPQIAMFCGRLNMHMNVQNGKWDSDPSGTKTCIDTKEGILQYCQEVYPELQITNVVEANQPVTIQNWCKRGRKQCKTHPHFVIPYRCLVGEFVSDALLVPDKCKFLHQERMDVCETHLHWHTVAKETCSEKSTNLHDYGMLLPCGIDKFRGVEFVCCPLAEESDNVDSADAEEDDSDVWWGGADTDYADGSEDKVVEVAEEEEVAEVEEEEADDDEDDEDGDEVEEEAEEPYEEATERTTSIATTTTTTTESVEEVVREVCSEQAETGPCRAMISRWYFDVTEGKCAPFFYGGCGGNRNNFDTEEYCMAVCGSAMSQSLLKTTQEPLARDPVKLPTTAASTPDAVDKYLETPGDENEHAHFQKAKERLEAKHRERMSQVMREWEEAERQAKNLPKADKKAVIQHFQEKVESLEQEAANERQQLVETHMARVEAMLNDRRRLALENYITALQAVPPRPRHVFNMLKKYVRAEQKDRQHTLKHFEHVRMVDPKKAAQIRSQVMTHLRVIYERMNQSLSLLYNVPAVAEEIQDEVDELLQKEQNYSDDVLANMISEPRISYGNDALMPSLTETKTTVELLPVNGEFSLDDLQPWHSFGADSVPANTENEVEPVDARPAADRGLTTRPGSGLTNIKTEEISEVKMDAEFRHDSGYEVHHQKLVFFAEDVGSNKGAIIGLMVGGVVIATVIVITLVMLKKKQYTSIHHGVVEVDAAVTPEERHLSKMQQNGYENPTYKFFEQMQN
Method in brief: (§5)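 Aβ42 stock diluted to 221 μM in 20 mM sodium phosphate pH 7.4 containing compound (ethanol stocks 1.53 mM). Capillary electrophoresis: BGE 80 mM sodium phosphate pH 7.4, 30 mbar × 3 s hydrodynamic injection, +12 kV, 25 °C, 200 nm detection. Oligomers assigned by effective mobility; HMW oligomer peak quantified semiquantitatively as normalised area %.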

[13] = target: Keap1/Nrf2 (Homo sapiens) (UniProt Q16236+Q14145); assay: Activation of Keap1/Nrf2 in human SH-SY5Y cells assessed as Nrf2 nuclear translocation by measuring increase in nuclear to cytosolic Nrf2 ratio at 2.5 uM incubated for 3 hrs by western blot analysis; type: cell-based
Sequence of Keap1/Nrf2 (Homo sapiens) (Q14145 whole entry, looked up): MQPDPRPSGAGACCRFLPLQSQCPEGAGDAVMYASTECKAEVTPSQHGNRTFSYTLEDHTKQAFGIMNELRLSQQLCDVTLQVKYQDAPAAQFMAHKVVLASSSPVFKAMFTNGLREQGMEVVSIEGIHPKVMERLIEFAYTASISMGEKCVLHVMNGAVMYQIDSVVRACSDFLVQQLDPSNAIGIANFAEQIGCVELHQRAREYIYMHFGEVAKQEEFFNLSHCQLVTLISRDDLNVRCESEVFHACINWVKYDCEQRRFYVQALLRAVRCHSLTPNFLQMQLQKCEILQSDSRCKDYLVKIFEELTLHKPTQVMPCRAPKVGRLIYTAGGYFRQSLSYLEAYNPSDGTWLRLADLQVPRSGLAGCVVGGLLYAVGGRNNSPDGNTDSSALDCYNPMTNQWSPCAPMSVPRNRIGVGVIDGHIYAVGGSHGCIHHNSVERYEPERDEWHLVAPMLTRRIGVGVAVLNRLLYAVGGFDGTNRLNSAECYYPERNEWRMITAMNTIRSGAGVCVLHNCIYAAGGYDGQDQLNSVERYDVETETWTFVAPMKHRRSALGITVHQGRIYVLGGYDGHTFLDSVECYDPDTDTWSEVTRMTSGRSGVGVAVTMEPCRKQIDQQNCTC
Sequence of Keap1/Nrf2 (Homo sapiens) (Q16236 whole entry, looked up): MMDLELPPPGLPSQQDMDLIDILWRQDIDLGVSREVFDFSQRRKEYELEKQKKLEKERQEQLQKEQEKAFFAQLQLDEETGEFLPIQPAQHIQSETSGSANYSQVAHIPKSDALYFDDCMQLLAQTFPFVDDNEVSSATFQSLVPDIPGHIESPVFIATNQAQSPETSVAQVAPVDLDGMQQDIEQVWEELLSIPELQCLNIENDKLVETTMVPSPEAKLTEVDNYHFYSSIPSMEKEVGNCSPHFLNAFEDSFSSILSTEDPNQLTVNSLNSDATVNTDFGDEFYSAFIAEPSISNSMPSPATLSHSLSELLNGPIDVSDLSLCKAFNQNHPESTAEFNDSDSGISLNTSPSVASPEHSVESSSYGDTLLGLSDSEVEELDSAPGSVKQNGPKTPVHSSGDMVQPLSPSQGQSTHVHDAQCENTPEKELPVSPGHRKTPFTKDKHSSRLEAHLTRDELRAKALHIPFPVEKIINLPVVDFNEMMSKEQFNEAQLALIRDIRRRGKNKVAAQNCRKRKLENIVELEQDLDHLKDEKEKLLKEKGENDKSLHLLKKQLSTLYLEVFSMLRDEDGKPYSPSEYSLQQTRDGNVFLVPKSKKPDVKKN
Method in brief: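 SH-SY5Y seeded 2×10^6 cells/dish, grown 24 h, then exposed 3 h at 37 °C, 5% CO2. Nuclear and cytosolic fractions immunoblotted for Nrf2, membranes stripped and reprobed for β-actin and lamin B1 as loading references. Mean ± SEM of three independent experiments; one-way ANOVA with Dunnett's test.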

[14] = tested on: Drosophila; assay: Antioxidant activity in Spastin Drosophila (Tubulin/Gal4 RNAi DSpast) neurodegenerative model assessed as decrease in intracelluar ROS level in A2 muscle at 10 uM flies raised in compound-enriched food by DHE staining based fluorescence analysis; type: functional, organism-based
Method in brief: (§6)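 Spastin-RNAi (Tubulin-Gal4 cross, 28 °C) third-instar larvae raised on compound-enriched food, dissected in HL3, stained 30 min with 30 μM DHE, fixed in 4% PFA, DAPI counterstained. Confocal imaging (DHE 580–630 nm); two 2500 μm² ROIs per muscle or two 1900 μm² ROIs per brain, 10–15 larvae per group; DHE/DAPI ratio.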

[15] = tested on: Drosophila; assay: Antioxidant activity in Spastin Drosophila (Tubulin/Gal4 RNAi DSpast) neurodegenerative model assessed as decrease in intracelluar ROS level in brain at 10 uM flies raised in compound-enriched food by DHE staining based fluorescence analysis; type: functional, organism-based; method in brief: as §6
[16] = Effect on IL-1 beta release in Sprague-Dawley rat microglial cells at 5 uM by ELISA; type: toxicity, cell-based; details: microglia; method in brief: as §3
[17] = Toxicity against Drosophila W1118 assessed as proportion of eclosed-flies at 50 uM measured after 72 hrs
[18] = tested on: Microglia; assay: Antiinflammatory activity against Sprague-Dawley rat microglial cells assessed as downregulation of TNF-alpha mRNA expression at 5 uM pretreated with compound for 1 hr followed by LPS stimulation for 6 hrs by real-time PCR analysis; type: functional, cell-based; details: time 7.0 hrs; method in brief: as §1
[19] = Toxicity against Drosophila W1118 assessed as proportion of eclosed-flies at 30 uM measured after 72 hrs
[20] = Toxicity against Drosophila W1118 assessed as proportion of eclosed-flies at 1 uM measured after 72 hrs
[21] = Toxicity against Drosophila W1118 assessed as minimum toxic concentration by measuring eclosion rate measured for 72 hrs
[22] = tested on: Microglia; assay: Cytotoxicity against Sprague-Dawley rat microglial cells assessed as decrease in cell viability at 10 uM incubated for 24 hrs by MTT assay; type: toxicity, cell-based; method in brief: as §2
[23] = tested on: SH-SY5Y; assay: Cytotoxicity against human SH-SY5Y cells assessed as decrease in cell viability at >5 uM incubated for 24 hrs by MTT assay; type: toxicity, cell-based; method in brief: as §4
[24] = tested on: Drosophila; assay: Effect on CAT transcript expression in Spastin Drosophila (Tubulin/Gal4 RNAi DSpast) neurodegenerative model at 10 uM flies raised in compound-enriched food by real-time PCR analysis; type: functional
Method in brief: (§7)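 Total RNA from 5 third-instar Spastin-RNAi larvae raised on standard or compound-enriched food; Tubulin-Gal4/+ as control line. One-step SYBR RT-qPCR normalised to Rp49 by the 2^−ΔΔCt method. n = 3 experiments; one-way ANOVA, Tukey's test.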

[25] = Effect on TNF-alpha release in Sprague-Dawley rat microglial cells at 5 uM by ELISA; type: toxicity, cell-based; details: microglia; method in brief: as §3
[26] = Toxicity against Drosophila W1118 assessed as proportion of eclosed-flies at 10 uM measured after 72 hrs
[27] = target: Amyloid-beta precursor protein (Homo sapiens) (UniProt P05067); assay: Anti-oligomeric activity against Abeta42 (unknown origin) assessed as depletion of the formation of toxic HMW Abeta42 oligomers at 1 uM measured at day 7 to 10 from sample solubilization by capillary electrophoresis assay; details: time 7-10 day; method in brief: as §5
[28] = tested on: Drosophila; assay: Downregulation of SOD1 transcript expression in Spastin Drosophila (Tubulin/Gal4 RNAi DSpast) neurodegenerative model at 10 uM flies raised in compound-enriched food by real-time PCR analysis; type: functional; method in brief: as §7
[29] = tested on: Microglia; assay: Antiinflammatory activity against Sprague-Dawley rat microglial cells assessed as downregulation of IL-1 beta mRNA expression at 5 uM pretreated with compound for 1 hr followed by LPS stimulation for 6 hrs by real-time PCR analysis; type: functional, cell-based; details: time 7.0 hrs; method in brief: as §1
[30] = tested on: Drosophila; assay: Downregulation of Nrf2 transcript expression in Spastin Drosophila (Tubulin/Gal4 RNAi DSpast) neurodegenerative model at 10 uM flies raised in compound-enriched food by real-time PCR analysis; type: functional; method in brief: as §7
[31] = tested on: Microglia; assay: Antiinflammatory activity against Sprague-Dawley rat microglial cells assessed as inhibition of LPS-induced TNF-alpha production at 1 to 5 uM pretreated with compound for 1 hr followed by LPS stimulation for 24 hrs by ELISA; type: functional, cell-based; details: dose 1-5 µM, time 25.0 hrs; method in brief: as §3
[32] = Toxicity against Drosophila W1118 assessed as proportion of eclosed-flies at 20 uM measured after 72 hrs
[33] = tested on: Microglia; assay: Antiinflammatory activity against Sprague-Dawley rat microglial cells assessed as inhibition of LPS-induced IL-1 beta production at 1 to 5 uM pretreated with compound for 1 hr followed by LPS stimulation for 24 hrs by ELISA; type: functional, cell-based; details: dose 1-5 µM, time 25.0 hrs; method in brief: as §3
[34] = tested on: Microglia; assay: Antiinflammatory activity against Sprague-Dawley rat microglial cells assessed as downregulation of NLRP3 mRNA expression at 5 uM pretreated with compound for 1 hr followed by LPS stimulation for 6 hrs by real-time PCR analysis; type: functional, cell-based; details: time 7.0 hrs; method in brief: as §1

CCOC(=O)C/C(C(=O)/C=C/c1ccc(OC)cc1)=C(O)\C=C\c1ccc(OC)cc1
Activity [1]: Active
Activity [2]: Active
Activity [3]: Non-Toxic
inhibition at 2.5 µM [4]: 38%
Activity [5]: Non-Toxic
Activity [6]: Active
Activity [7]: Non-Toxic
Activity [8]: Non-Toxic
Activity [9]: Active
Activity [10]: Active
Activity [11]: Active
Activity [12]: inactive
Activity [13]: inactive

CCOC(=O)Cn1cc(C/C(C(=O)/C=C/c2ccc(OC)cc2)=C(O)\C=C\c2ccc(OC)cc2)nn1
Activity [14]: Active
Activity [15]: Active
Activity [1]: Active
Activity [16]: Non-Toxic
Activity [17]: 68.373%
Activity [18]: Active
inhibition at 2.5 µM [4]: 28%
Activity [19]: 81.642%
Activity [20]: 94.037%
MTC [21]: 10 µM
Activity [22]: Toxic
Activity [23]: Toxic
Activity [24]: inactive
Activity [25]: Non-Toxic
Activity [26]: 94.732%
Activity [27]: Active
inhibition [28]: Active
Activity [29]: Active
inhibition [30]: Active
Activity [31]: Active
Activity [12]: Active
Activity [32]: 83.806%
Activity [33]: Active
Activity [34]: Active
Activity ([13]; filed as activator): Active

COc1ccc(/C=C/C(=O)/C(CC(=O)O)=C(O)/C=C/c2ccc(OC)cc2)cc1 (mixture of isomers)
Activity [3]: Non-Toxic
Activity [5]: Non-Toxic
Activity [8]: Non-Toxic
Activity [9]: inactive
Activity [11]: inactive
